In test [1] the target is T1, Serine/threonine-protein kinase 3 (Homo sapiens, UniProt Q13188).
T1 sequence (Q13188 whole entry): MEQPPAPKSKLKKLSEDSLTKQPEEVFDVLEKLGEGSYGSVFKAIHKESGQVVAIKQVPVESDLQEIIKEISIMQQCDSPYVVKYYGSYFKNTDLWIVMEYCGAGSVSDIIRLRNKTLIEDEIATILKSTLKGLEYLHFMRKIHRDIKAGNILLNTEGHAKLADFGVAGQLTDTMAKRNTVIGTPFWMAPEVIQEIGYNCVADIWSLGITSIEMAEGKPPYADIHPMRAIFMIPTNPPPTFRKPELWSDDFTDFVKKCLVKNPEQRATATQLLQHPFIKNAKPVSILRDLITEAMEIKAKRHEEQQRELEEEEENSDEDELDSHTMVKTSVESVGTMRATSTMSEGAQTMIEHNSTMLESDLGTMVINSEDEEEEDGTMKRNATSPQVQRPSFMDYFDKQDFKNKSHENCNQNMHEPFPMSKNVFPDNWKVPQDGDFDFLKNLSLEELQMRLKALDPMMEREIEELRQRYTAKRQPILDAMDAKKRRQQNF
In words: Inhibition of recombinant His-tagged full-length MST2 (unknown origin) expressing in Escherichia coli assessed as GST-tagged MOB1a phosphorylation level incubated for 30 mins by immunoblot analysis. For orientation: Immunoblotting shows a protein as a band on a membrane.

The test system of test [2] is Mus musculus. Put plainly: Protection against APAP induced liver injury in mouse assessed as liver centrilobular necrosis at 250 mg/kg, ip administered at 1.5 hrs. It is filed as functional. A digest of the protocol:
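Wild-type mice were given APAP orally. NAC at 250 mg/kg was then injected intraperitoneally at 1.5, 2.5 or 3.5 h after APAP. Liver centrilobular necrosis was then assessed.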

Test [3] deals with Mus musculus. In words: Protection against APAP induced liver injury in mouse assessed as liver centrilobular necrosis at 250 mg/kg, ip administered at 2.5 hrs. Format: functional, organism-based.
In test [4] the test system is Mus musculus. In words: Protection against APAP induced liver injury in mouse assessed as liver centrilobular necrosis at 250 mg/kg, ip administered at 3.5 hrs. It is filed as functional, organism-based.
Test [5] concerns Mus musculus. Put plainly: Protection against APAP induced liver injury in mouse assessed as decrease in ALT level at 250 mg/kg, ip administered at 2.5 hrs. Format: functional, organism-based. Particulars: Serum.
For test [6], the system named is Mus musculus. In words: Protection against APAP induced liver injury in mouse assessed as decrease in ALT level at 250 mg/kg, ip administered at 1.5 hrs. It is filed as functional, organism-based. Particulars: Serum.

Active and inactive are the calls of the source. The rule behind the calls is not given here.

Usually IC50 stands for the concentration at which inhibition is half-maximal. With `CN1CCC(NS(=O)(=O)c2ccc(Nc3ncc4c(n3)N(C)c3ccsc3C(=O)N4C)cc2)CC1`, the IC50 in test [1] was 3840 nM.
Same read-out and setting: as for `CSc1ccc(Nc2ncc3c(n2)N(C)c2ccsc2C(=O)N3C)cc1`, the figure is 1160 nM.
On to `CN1C(=O)c2sccc2N(C)c2nc(Nc3ccc(S(C)(=O)=O)cc3)ncc21`, for which the 50% inhibitory concentration (IC50) in test [1] turned out to be 596 nM.
As to `CN1C(=O)c2sccc2N(C)c2nc(Nc3ccc(S(=O)(=O)NC4CC4)cc3)ncc21`, in test [1], the IC50 was 207 nM.
On to `CC(=O)N[C@@H](CS)C(=O)O` [ACETYLCYSTEINE], for which the outcome in test [2], in test [5] and in test [6] was Active. In test [2] (record 2), the Activity is on record as 80%. Besides, the result in test [3] and in test [4] was inactive.
